Data as given in PubChem BioAssay.
Calls of active or inactive are those of the source.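 The calls were made as follows, unless noted: active = fluorescence slope higher than the sample average by over 3 SD (cut at about -0.22 in these data, passing the limit was not always enough); inactive = the rest.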

Key:
[1] = inhibitors of TNFa-induced NFkB p65 translocation, primary screen, imaging, HUVEC, MLSMR starter and 10KST1 sets (AID 438;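 active = inhibition above 20% together with a positive visual image hit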;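 also: compound added about 3h40 before a 20 min TNFalpha stimulation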;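 as to inhibition: signal is the nuclear over cytoplasmic p65 intensity ratio per well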); conditions: HUVEC TNFa-induced p65 nuclear translocation; cell count: measured here: nuclei count (cytotoxicity indicator), at 2.08 µM; inhibition: at 2 µM, stronger effect = higher value, 0% TNFa-plus-vehicle, 100% no-TNFa wells
[2] = inhibitors of mutant huntingtin aggregation, primary screen, imaging, exon1htt(103Q)mCFP cells, high-content imaging (AID 483;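 active = visual image review flags a hit and inhibition of aggregation exceeds 20%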;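 also: compound exposure lasted 3 days before fixation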;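 as to nuclei count: percent of the per-plate median nuclei count of sample wells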); conditions: exon1htt(103Q)mCFP cell line, aggregate imaging, at 2 µM; inhibition of aggregation: stronger effect = higher value; nuclei count: measured here: cell count, toxicity
[3] = inhibitors of E-selectin induction by TNFa, primary screen, imaging, HUVEC, immunofluorescence, MLSMR starter and 10KST1 sets (AID 487;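 active = visually confirmed hit in the image check and inhibition above 20%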;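 as to inhibition: signal is fraction of cell area covered by stained E-selectin grains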;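 as to nuclei count: 100% = median nuclei count of all wells on the same plate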); conditions: HUVEC TNFalpha-induced E-selectin immunofluorescence imaging, at 2 µM; inhibition: stronger effect = higher value; nuclei count: measured here: cell number, toxicity
[4] = target: Voltage-gated potassium channel subunit beta-2 (Rattus norvegicus) (UniProt P62483); test: KvBeta enzyme negative modulators, primary screen, biochemical, NADPH fluorescence (AID 622); conditions: recombinant KvBeta, 4-cyanobenzaldehyde reduction, at 10 µM, stronger effect = higher value;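 also: slope of raw intensity against log time taken from 70 to 1610 s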
[5] = target: Voltage-gated potassium channel subunit beta-2 (Rattus norvegicus) (UniProt P62483); test: KvBeta positive modulators, primary screen, biochemical, NADPH fluorescence (AID 623;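 active = NADPH fluorescence slope more negative than the mean of all samples by about 3 SD, 99.7% confidence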;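 also: fluorescence intensity change per second fitted from 20 to 320 s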); conditions: Recombinant KvBeta, NADPH fluorescence decrease slope, 10 min; at 10 µM; stronger effect = lower value
[6] = target: Muscarinic acetylcholine receptor M4 (Homo sapiens) (UniProt P08173); test: compounds altering M4/GIRK thallium flux, either direction, primary screen, M4 allosteric agonist project, cell-based, HEK293 M4/GIRK, BTC-AM (AID 625;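 active = fluorescence slope after compound addition differing from the mean of all tested samples at 99.7% confidence, mostly higher but some lower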;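 also: thallium influx through GIRK channels coupled to M4 in HEK293 cells with BTC-AM dye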); conditions: at 10 µM, actives lie on both sides
Summary of the method: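 Material – HEK293 cells with M4 receptor and GIRK channels · Buffer or medium – pH 7.3 thallium assay buffer · Doses – one dose, 10 µM final · Timing – cells overnight at 37 °C, BTC-AM loading 1 h, reads 2 min total · Measured by – kinetic fluorescence with BTC-AM dye · Controls – carbachol and DMSO controls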

[7] = inhibitors of Sendai virus-induced IRF3 signaling, primary screen, TLR/RLR signaling modifier project, cell-based, Sendai virus stimulus, luciferase, 10K MLSCN set (AID 602276;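 active = inhibition at or above 50% at 10 µM; inactive = inhibition below 50%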;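 also: firefly luciferase from ISG56 promoter only with Renilla not read in this screen; 0% = Sendai virus plus DMSO and 100% = medium plus DMSO without virus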); conditions: HEK293 RL24 IRF3 luciferase reporter, at 10 µM, stronger effect = higher value
[8] = inhibitors of poly I:C-induced TLR3 signaling, primary screen, cell-based, poly I:C stimulus, luciferase, 10K MLSCN set (AID 602277;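 active = inhibition of the reporter signal at or above 50%; inactive = inhibition below 50%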); conditions: HEK293-TLR3 RL24 IRF3 luciferase reporter, at 10 µM, stronger effect = higher value

Sequence of Voltage-gated potassium channel subunit beta-2 (Rattus norvegicus) (P62483 whole entry, looked up): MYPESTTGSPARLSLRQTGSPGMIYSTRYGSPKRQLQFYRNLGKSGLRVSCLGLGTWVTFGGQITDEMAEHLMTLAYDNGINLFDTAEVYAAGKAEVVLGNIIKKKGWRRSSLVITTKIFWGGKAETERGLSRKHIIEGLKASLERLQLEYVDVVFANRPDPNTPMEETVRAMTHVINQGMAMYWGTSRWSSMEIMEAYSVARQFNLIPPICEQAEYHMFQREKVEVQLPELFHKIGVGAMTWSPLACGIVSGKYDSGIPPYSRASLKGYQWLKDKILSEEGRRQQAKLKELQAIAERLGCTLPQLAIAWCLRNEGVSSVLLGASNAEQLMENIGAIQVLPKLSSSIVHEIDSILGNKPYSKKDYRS
Sequence of Muscarinic acetylcholine receptor M4 (Homo sapiens) (P08173 whole entry, looked up): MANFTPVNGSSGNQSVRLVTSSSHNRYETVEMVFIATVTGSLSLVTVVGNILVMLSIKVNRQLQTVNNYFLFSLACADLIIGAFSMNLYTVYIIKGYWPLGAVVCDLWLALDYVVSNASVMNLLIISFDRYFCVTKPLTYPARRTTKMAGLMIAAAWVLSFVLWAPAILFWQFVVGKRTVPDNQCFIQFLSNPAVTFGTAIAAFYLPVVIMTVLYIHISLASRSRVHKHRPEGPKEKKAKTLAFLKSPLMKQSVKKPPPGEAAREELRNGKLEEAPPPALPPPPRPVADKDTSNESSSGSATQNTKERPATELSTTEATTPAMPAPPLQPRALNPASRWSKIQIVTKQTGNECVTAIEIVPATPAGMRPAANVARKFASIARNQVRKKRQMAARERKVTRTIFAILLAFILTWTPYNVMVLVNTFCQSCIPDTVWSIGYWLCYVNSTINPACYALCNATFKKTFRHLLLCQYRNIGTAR

| Structure (SMILES) | cell count [1] | inhibition [1] | inhibition of aggregation [2] | nuclei count [2] | inhibition [3] | nuclei count [3] | fluorescence slope [4] | NADPH fluorescence slope [5] | fluorescence slope [6] | inhibition [7] | inhibition [8] |
| --- | --- | --- | --- | --- | --- | --- | --- | --- | --- | --- | --- |
| Cc1ccc(C)c(-c2nc3cc(N)ccc3o2)c1 | 407 | 12.5% (inactive) | 20.6% (inactive) | 97.9% | -435% (inactive) | 124% | -0.0313 (active) | -3e-06 (inactive) | 0.00545 (inactive) | 4.93% (inactive) | 1.69% (inactive) |
| Cc1ccc(-c2cc(C(F)F)nc(N3CCC(C)CC3)n2)cc1 | 653 | -35.4% (inactive) | -11.6% (inactive) | 102% | -81.9% (inactive) | 117% | -0.432 (inactive) | -1.2e-05 (inactive) | 0.00777 (inactive) | 4.72% (inactive) | -1.99% (inactive) |
| CCC(C)(C)NC(=O)C(OC(=O)c1ccco1)c1ccccc1OC (stereo not drawn) | 610 | -6.2% (inactive) | 11% (inactive) | 87.5% | -4.1% (inactive) | 107% | -0.248 (inactive) | 3.7e-06 (inactive) | 0.00739 (inactive) | 0.26% (inactive) | 8.58% (inactive) |
| CC(C(=O)Oc1ccc2c(c1)OCO2)N1C(=O)c2ccccc2C1=O (stereo not drawn) | 790 | -10.1% (inactive) | 9.8% (inactive) | 104% | -33.5% (inactive) | 101% | -0.609 (inactive) | -2.3e-05 (inactive) | 0.00538 (inactive) | 23.3% (inactive) | 27.7% (inactive) |
| CCS(=O)(=O)c1ccc(S(=O)(=O)CC)s1 | 412 | -5.5% (inactive) | 25.8% (inactive) | 61.1% | 10.5% (inactive) | 82.3% | -0.584 (inactive) | -4.4e-05 (inactive) | 0.00846 (inactive) | 6.99% (inactive) | 17.4% (inactive) |
| CC(=O)c1cccc(NC(=O)N2C3CCC2CC(O)(c2cccnc2)C3)c1 (stereo not drawn) | 602 | 9.7% (inactive) | -21.4% (inactive) | 104% | -27.6% (inactive) | 106% | -0.259 (inactive) | 3.9e-06 (inactive) | 0.0059 (inactive) | -7.02% (inactive) | 16.5% (inactive) |
| Cc1cccc2cc(CN(Cc3nnnn3Cc3ccco3)C3CCCC3)c3nnnn3c12 | 719 | -2.8% (inactive) | 4.4% (inactive) | 113% | -14% (inactive) | 116% | -0.451 (inactive) | 3.4e-05 (inactive) | 0.00551 (inactive) | 9.99% (inactive) | 13% (inactive) |
| COc1ccc(Nc2nc(OC)nc(N3CCN(c4ccc(OC)cc4)CC3)n2)cc1 | 646 | -0.5% (inactive) | -13.1% (inactive) | 93.5% | -14.1% (inactive) | 100% | -0.555 (inactive) | -3.4e-05 (inactive) | 0.00593 (inactive) | 14% (inactive) | -11.1% (inactive) |
| CCCOc1ccc(C2C(C(=O)c3ccc(C)o3)=C(O)C(=O)N2Cc2cccnc2)cc1 (stereo not drawn) | 755 | -2.8% (inactive) | -9.2% (inactive) | 105% | 35.3% (inactive) | 107% | -0.495 (inactive) | 9.3e-06 (inactive) | 0.00434 (inactive) | 9.82% (inactive) | 3.74% (inactive) |
| CCc1nnc(NC(=O)c2ccc(S(=O)(=O)NC3CCCCC3)cc2)s1 | 534 | 0.4% (inactive) | 20.7% (inactive) | 107% | -22.8% (inactive) | 110% | -0.307 (inactive) | -6e-05 (inactive) | 0.00791 (inactive) | 0.752% (inactive) | -17.5% (inactive) |
| COc1ccc(C(=O)CSc2nnc(CNc3ccc(C)cc3C)o2)cc1 | 606 | -4.1% (inactive) | 3% (inactive) | 101% | -136% (inactive) | 199% | -0.469 (inactive) | -8.4e-05 (inactive) | 0.00401 (inactive) | 14.6% (inactive) | 11.8% (inactive) |
| CCOc1cc(N2CCOCC2)c(OCC)cc1NC(=O)COC(=O)CCc1c[nH]c2ccccc12 | 300 | -5.2% (inactive) | 7.9% (inactive) | 105% | -28% (inactive) | 109% | -0.273 (inactive) | -1.5e-05 (inactive) | 0.00571 (inactive) | 2.83% (inactive) | 20.2% (inactive) |
| COCCCNS(=O)(=O)c1ccc2c(c1)CCN2C(C)=O | 416 | 0.3% (inactive) | -9.3% (inactive) | 125% | -31.6% (inactive) | 139% | -0.578 (inactive) | 1.1e-05 (inactive) | 0.00611 (inactive) | 15.1% (inactive) | 15% (inactive) |
| O=C(CN1C(=O)CC(c2ccco2)Sc2ccccc21)Nc1ccc2c(c1)OCCO2 (stereo not drawn) | 809 | -2.8% (inactive) | -218% (inactive) | 99.6% | -69.7% (inactive) | 105% | -0.459 (inactive) | -1.9e-05 (inactive) | 0.0054 (inactive) | 14.9% (inactive) | 9.54% (inactive) |
| COc1cccc(N2CCN(CC(=O)NCc3cccs3)CC2)c1 | 702 | -27.6% (inactive) | 20.4% (inactive) | 100% | 24.5% (inactive) | 99.5% | -0.318 (inactive) | -1.7e-05 (inactive) | 0.00733 (inactive) | 21.2% (inactive) | -6.45% (inactive) |
| CN(CC(=O)N1CCN(c2ccccn2)CC1)S(=O)(=O)c1ccc2ccccc2c1 | 395 | 0.9% (inactive) | 1.9% (inactive) | 115% | -109% (inactive) | 119% | -0.478 (inactive) | -7e-05 (inactive) | 0.00469 (inactive) | 4.05% (inactive) | 4.08% (inactive) |
| CC(C)(C)OC(=O)N1CCC(C(=O)N2CCCCCC2)CC1 | 383 | 4.6% (inactive) | 0.1% (inactive) | 90% | -36.8% (inactive) | 97% | -0.529 (inactive) | -8e-05 (inactive) | 0.00575 (inactive) | 7.78% (inactive) | 11.9% (inactive) |
| COc1ccc(C2C(C#N)=C(C)NC3=C2C(=O)CC(C)(C)C3)c(OC)c1 (stereo not drawn) | 252 | -8% (inactive) | 19.6% (inactive) | 70.9% | 31.4% (inactive) | 96% | -0.463 (inactive) | -4.1e-06 (inactive) | 0.00543 (inactive) | 15.1% (inactive) | 18.9% (inactive) |
| C=CCn1c(C)cc(C(=O)CSc2nc3ccccc3c(=O)[nH]2)c1C | 278 | -0.8% (inactive) | 11.4% (inactive) | 92% | -59.5% (inactive) | 104% | -0.52 (inactive) | -3.3e-05 (inactive) | 0.0056 (inactive) | -41.3% (inactive) | -75.7% (inactive) |
| CCOC(=O)c1c(C)oc2ccc(OCC(N)=O)cc12 | 794 | -12.1% (inactive) | -6.7% (inactive) | 36.5% | 20.4% (inactive) | 93.5% | -0.483 (inactive) | -1.6e-05 (inactive) | 0.00617 (inactive) | 5.65% (inactive) | 6.54% (inactive) |
| CCCC(=O)Nc1ccc(NC(=O)c2cccs2)cn1 | 425 | 6.7% (inactive) | 10.4% (inactive) | 106% | -445% (inactive) | 140% | -0.578 (inactive) | -3.4e-05 (inactive) | 0.00548 (inactive) | -12.8% (inactive) | -57.7% (inactive) |
| Cc1c(C(=O)NCc2ccccn2)oc2ccccc12 | 328 | -4.1% (inactive) | -3.8% (inactive) | 86% | 44.5% (inactive) | 49.4% | -0.514 (inactive) | 8.6e-06 (inactive) | 0.00478 (inactive) | -29.5% (inactive) | -79.6% (inactive) |
| Cc1ncc(CO)c2c1OC(C)(C)OC2 | 373 | 2.5% (inactive) | -26.3% (inactive) | 106% | -39.2% (inactive) | 97.7% | -0.515 (inactive) | -0.0002 (inactive) | 0.00488 (inactive) | 8.62% (inactive) | 15.1% (inactive) |
| Cc1cc(N2C(=O)C3C4C=CC(C4)C3C2=O)ccc1Br (stereo not drawn) | 775 | 18.7% (inactive) | 0.6% (inactive) | 110% | 98.6% (active) | 42% | -0.502 (inactive) | -5.3e-05 (inactive) | 0.00619 (inactive) | -31.9% (inactive) | 100% (active) |
| COc1ccc2c(c1)CCc1c(C(=O)N3CC4(C)CC3CC(C)(C)C4)noc1-2 (stereo not drawn) | 250 | -6.9% (inactive) | 18.9% (inactive) | 98.8% | -59% (inactive) | 104% | -0.586 (inactive) | -1.4e-05 (inactive) | 0.00924 (inactive) | 1.5% (inactive) | 10.1% (inactive) |
| O=C(c1cn(-c2ccccc2)nc1-c1cccs1)N1CCN(c2ccccn2)CC1 | 465 | -10.8% (inactive) | 11.5% (inactive) | 84.1% | -83% (inactive) | 150% | -0.421 (inactive) | 4e-05 (inactive) | 0.00586 (inactive) | 6.18% (inactive) | -18.9% (inactive) |
| CCOC(=O)c1ccccc1NC(=O)COC(=O)C1=COCCO1 | 595 | -3.1% (inactive) | 14% (inactive) | 61.5% | -92% (inactive) | 95.5% | -0.286 (inactive) | -3.3e-05 (inactive) | 0.00593 (inactive) | 15.1% (inactive) | 2.55% (inactive) |
| O=C(O)CCCCCNc1nc(=S)[nH]c2ccccc12 | 494 | -7.5% (inactive) | 20% (inactive) | 102% | 9.6% (inactive) | 105% | -0.384 (inactive) | 2.9e-05 (inactive) | 0.0068 (inactive) | 11.5% (inactive) | 19.2% (inactive) |
